Results published in ChEMBL document CHEMBL1141958, “Toll-like receptor 2 antagonists. Part 1: preliminary SAR investigation of novel synthetic phospholipids” (Bioorg Med Chem Lett, 2005).

Key:
Toll-like receptor 2 [1] = target: T1, Toll-like receptor 2 (Homo sapiens, UniProt O60603); assay: Antagonistic potency at TLR2 expressed in HEK293 cells; format: functional, cell-based
Toll-like receptor 4 = Toll-like receptor 4 (Homo sapiens, UniProt O00206); assay: Antagonistic potency at human TLR4 expressed in HEK293 cells; format: functional, cell-based
Toll-like receptor 2 [2] = target: T1, Toll-like receptor 2; assay: Antagonistic activity at TLR in human PBMC; format: functional
Procedure, shortened: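 PBMCs purified from heparinized blood of healthy human donors, seeded at 50,000 cells per well. Pam3CysSK4 (50 ng/ml) added together with compound at 30, 10, 3, 1, 0.3, 0.1 and 0.03 µM; 6 h at 37 °C. Supernatants collected by centrifugation, stored at -20 °C, TNFα measured by ELISA.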

Chain of Toll-like receptor 4 (O00206 whole entry): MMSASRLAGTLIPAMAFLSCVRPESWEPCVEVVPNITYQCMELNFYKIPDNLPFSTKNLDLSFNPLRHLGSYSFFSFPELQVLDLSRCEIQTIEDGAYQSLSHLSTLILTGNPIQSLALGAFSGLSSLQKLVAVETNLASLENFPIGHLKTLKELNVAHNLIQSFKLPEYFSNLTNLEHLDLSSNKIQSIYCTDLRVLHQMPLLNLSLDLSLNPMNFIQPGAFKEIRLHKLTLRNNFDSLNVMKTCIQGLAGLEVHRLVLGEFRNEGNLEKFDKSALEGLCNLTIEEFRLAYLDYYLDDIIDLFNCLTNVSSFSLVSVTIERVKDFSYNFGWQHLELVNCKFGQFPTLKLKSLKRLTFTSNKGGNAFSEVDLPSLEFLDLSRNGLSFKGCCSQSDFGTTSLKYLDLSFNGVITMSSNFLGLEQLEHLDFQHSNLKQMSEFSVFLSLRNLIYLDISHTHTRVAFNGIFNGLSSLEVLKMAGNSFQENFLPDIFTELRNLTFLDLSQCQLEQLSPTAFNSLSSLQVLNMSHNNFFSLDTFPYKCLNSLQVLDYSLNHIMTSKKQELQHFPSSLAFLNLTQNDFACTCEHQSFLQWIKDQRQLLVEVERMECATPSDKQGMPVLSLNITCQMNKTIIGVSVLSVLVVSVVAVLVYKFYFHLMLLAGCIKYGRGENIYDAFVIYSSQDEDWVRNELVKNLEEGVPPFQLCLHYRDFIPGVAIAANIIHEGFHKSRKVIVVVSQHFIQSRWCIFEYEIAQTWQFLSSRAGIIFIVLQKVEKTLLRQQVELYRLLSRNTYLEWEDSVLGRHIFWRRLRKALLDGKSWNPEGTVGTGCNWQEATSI
T1 sequence (O60603 whole entry): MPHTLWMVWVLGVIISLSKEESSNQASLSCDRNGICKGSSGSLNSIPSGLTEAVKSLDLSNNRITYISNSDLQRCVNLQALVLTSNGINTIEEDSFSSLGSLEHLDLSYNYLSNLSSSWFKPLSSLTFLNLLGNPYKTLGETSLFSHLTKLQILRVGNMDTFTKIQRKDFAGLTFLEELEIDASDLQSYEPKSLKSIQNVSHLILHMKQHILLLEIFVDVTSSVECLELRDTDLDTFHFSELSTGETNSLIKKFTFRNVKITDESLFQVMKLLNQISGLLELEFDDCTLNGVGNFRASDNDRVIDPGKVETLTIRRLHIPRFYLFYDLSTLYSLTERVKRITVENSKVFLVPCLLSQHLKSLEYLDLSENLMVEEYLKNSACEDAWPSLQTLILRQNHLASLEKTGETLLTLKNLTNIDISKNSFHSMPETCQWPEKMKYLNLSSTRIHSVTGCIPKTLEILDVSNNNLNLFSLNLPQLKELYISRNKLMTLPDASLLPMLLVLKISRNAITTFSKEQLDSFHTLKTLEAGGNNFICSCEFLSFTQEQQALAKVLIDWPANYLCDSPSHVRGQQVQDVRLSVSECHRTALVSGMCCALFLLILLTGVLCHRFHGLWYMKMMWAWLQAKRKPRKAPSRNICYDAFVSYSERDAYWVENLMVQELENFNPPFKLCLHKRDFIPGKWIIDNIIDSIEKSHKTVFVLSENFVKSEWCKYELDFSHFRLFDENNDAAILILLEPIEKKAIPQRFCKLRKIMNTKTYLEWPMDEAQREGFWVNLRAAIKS

IC50 (Toll-like receptor 2 [1]) | IC50 (Toll-like receptor 4) | IC50 (Toll-like receptor 2 [2]) | Compound
1.25 µM |  |  | CCCCCCCCCCCCCC(=O)O[C@H](COCC[C@@H](CCCCCCC)OC(=O)CCCCCCCCCCC)COP(=O)(O)OCCNC(=O)C(Cc1ccc(O)cc1)C(=O)O (some centres undefined)
22 µM | 0.25 µM |  | CCCCCCCCCCCCCC(=O)N[C@@H](COCC[C@@H](CCCCCCC)OC(=O)CCCCCCCCCCC)COP(=O)(O)OCCNC(=O)C(Cc1ccc(O)cc1)C(=O)O (some centres undefined)
2.15 µM |  |  | CCCCCCCCCCCCCC(=O)N[C@H](COCC[C@@H](CCCCCCC)OC(=O)CCCCCCCCCCC)COP(=O)(O)OCCNC(=O)CCc1ccc(O)cc1
6.46 µM | 0.16 µM |  | CCCCCCCCCCCCCC(=O)N[C@H](COCC[C@H](CCCCCCC)OC(=O)CCCCCCCCCCC)COP(=O)(O)OCCNC(=O)C(Cc1ccc(O)cc1)C(=O)O (some centres undefined)
6.9 µM | 0.08 µM |  | CCCCCCCCCCCCCC(=O)N[C@@H](COCC[C@H](CCCCCCC)OC(=O)CCCCCCCCCCC)COP(=O)(O)OCCNC(=O)C(Cc1ccc(O)cc1)C(=O)O (some centres undefined)
0.95 µM |  |  | CCCCCCCCCCCCCC(=O)N[C@@H](COP(=O)(O)OCCNC(=O)C(Cc1ccc(O)cc1)C(=O)O)C(=O)OCC[C@@H](CCCCCCC)OC(=O)CCCCCCCCCCC (some centres undefined)
5.2 µM |  |  | CCCCCCCCCCCCCC(=O)N[C@H](COCC[C@@H](CCCCCCC)NC(=O)CCCCCCCCCCC)COP(=O)(O)OCCNC(=O)C(Cc1ccc(O)cc1)C(=O)O (some centres undefined)
3.07 µM | 0.35 µM | 1.6 µM | CCCCCCCCCCCCCC(=O)N[C@H](COCC[C@@H](CCCCCCC)OC(=O)CCCCCCCCCCC)COP(=O)(O)OCCNC(=O)C(Cc1ccc(O)cc1)C(=O)O (some centres undefined)
0.9 µM |  |  | CCCCCCCCCCCCCC(=O)N[C@@H](COP(=O)(O)OCCNC(=O)C(Cc1ccc(O)cc1)C(=O)O)C(=O)NCC[C@@H](CCCCCCC)OC(=O)CCCCCCCCCCC (some centres undefined)
